Data reported in ChEMBL document CHEMBL1177741, “Cardiac glycosides from Antiaris toxicaria with potent cardiotonic activity” (J Nat Prod, 2010).

How the values were obtained:
[1] = organism: Cavia porcellus; assay: Inhibition of Na(+)/K(+)-ATPase in guinea pig atria by whole cell patch clamp method
[2] = Safety index, ratio of arrhythmogenic concentration to minimum positive inotropic effective concentration causing myocardial contraction in guinea pig right ventricular muscles; assay type: toxicity, tissue-based, Cavia porcellus, Muscle tissue; settings: isolated right ventricular muscles
Method in brief: (§1)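 Paced guinea pig left atrial or right ventricular strips (1 g tension, 2 Hz) received cumulative drug addition. The lowest concentration raising contraction (PIECmin) and the concentration inducing arrhythmia were both recorded. Safety index was calculated as the ratio of the arrhythmogenic concentration to PIECmin.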

[3] = Safety index, ratio of arrhythmogenic concentration to minimum positive inotropic effective concentration causing myocardial contraction in guinea pig left atrial muscles; assay type: toxicity, tissue-based, Cavia porcellus, Muscle tissue; settings: isolated left atrial muscles; method in brief: as §1
[4] = Cardiotonic activity in guinea pig left atrial muscles assessed as minimum positive inotropic effective concentration causing myocardial contraction; assay type: functional, Cavia porcellus, Muscle tissue
Method in brief: (§2)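 Guinea pig left atrial or right ventricular strips were perfused with Tyrode's solution, held at 1 g tension and paced at 2 Hz (2 ms, twice threshold). After about 60 min stabilisation, drug was added cumulatively. PIECmin was recorded as the lowest concentration that increased myocardial contraction.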

[5] = Cardiotonic activity in guinea pig right ventricular muscles assessed as maximum positive inotropic effective concentration causing myocardial contraction relative to basal level; assay type: functional, Cavia porcellus, Muscle tissue
Method in brief: (§3)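 Isolated left atrial or right ventricular strips from adult guinea pigs (300–500 g; pentobarbital 25 mg/kg i.p.; heart retrogradely perfused with Tyrode's, pH not stated). Tissue held at 1 g tension, paced at 2 Hz (2 ms pulses, twice threshold), stabilised about 60 min, then given cumulative drug additions. Maximal inotropic effect taken at the concentration just before arrhythmia onset.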

[6] = Cardiotonic activity in guinea pig left atrial muscles assessed as maximum positive inotropic effective concentration causing myocardial contraction relative to basal level; assay type: functional, Cavia porcellus, Muscle tissue; method in brief: as §3
[7] = Cardiotonic activity in guinea pig right ventricular muscles assessed as minimum positive inotropic effective concentration causing myocardial contraction; assay type: functional, Cavia porcellus, Muscle tissue; method in brief: as §2

Row | SMILES | inhibition [1] | selectivity ratio [2] | selectivity ratio [3] | Activity [4] | Activity [5] | Activity [6] | Activity [7]
1 | C[C@@H]1O[C@H](O[C@H]2CC[C@@]3(C=O)[C@H](CC[C@@H]4[C@@H]3CC[C@]3(C)[C@@H](C5=CC(=O)OC5)CC[C@]43O)C2)[C@H](O)[C@H](O)[C@H]1O [MALAYOSIDE] | Dose-dependent effect | 24 | 20 | 0.25 µM | 464% | 660% | 0.25 µM
2 | C[C@@H]1O[C@H](O[C@H]2CC[C@]3(C)[C@H]4CC[C@]5(C)[C@@H](C6=CC(=O)OC6)CC[C@]5(O)[C@@H]4CC[C@]3(O)C2)[C@H](O)[C@H](O)[C@H]1O [PERIPLORHAMNOSIDE] |  | 8.8 | 11 | 0.05 µM | 355% | 381% | 0.25 µM
3 | C[C@]12CC[C@H]3[C@@H](CC[C@]4(O)C[C@@H](O)CC[C@]34CO)[C@@]1(O)CC[C@@H]2C1=CC(=O)OC1 [STROPHANTHIDOL] |  | 65 | 6.3 | 1.25 µM | 408% | 205% | 0.3 µM
